From ChEMBL document CHEMBL4152221, “Synthesis and structure-activity relationship of furoquinolinediones as inhibitors of Tyrosyl-DNA phosphodiesterase 2 (TDP2)” (Eur J Med Chem, 2018)
Calls of active or inactive are those of the source.

Experiments:
[1] = target: T1, Tyrosyl-DNA phosphodiesterase 2 (Homo sapiens, UniProt O95551); experiment: Inhibition of human TDP2 expressed in TDP2 deficient chicken DT40 whole cell extracts using TY19 DNA as substrate after 15 mins by PAGE analysis
T1 sequence (O95551 whole entry): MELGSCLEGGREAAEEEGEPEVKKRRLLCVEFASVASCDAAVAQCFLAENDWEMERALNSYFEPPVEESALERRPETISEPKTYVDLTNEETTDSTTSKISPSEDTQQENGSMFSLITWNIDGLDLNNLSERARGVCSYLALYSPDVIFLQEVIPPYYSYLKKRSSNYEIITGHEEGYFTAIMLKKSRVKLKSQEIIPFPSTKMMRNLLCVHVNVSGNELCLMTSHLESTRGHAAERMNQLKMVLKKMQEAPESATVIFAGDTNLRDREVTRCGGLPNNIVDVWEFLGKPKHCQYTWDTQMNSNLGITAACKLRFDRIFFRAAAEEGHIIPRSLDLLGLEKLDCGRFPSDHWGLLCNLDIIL
Method in brief: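 Extract from 1×10^7 TDP2-knockout DT40 cells complemented with human TDP2, lysed 15 min on ice, spun at 12000 g for 10 min, stored at -80 °C. TY19 substrate at 1 nM with 5 μg/mL extract, ±inhibitor, 15 min at room temperature in LMP2 buffer. Gel densitometry. IC50 is mean ± SD of ≥3 independent experiments.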

[2] = target: T2, Tyrosyl-DNA phosphodiesterase 2 (Homo sapiens) (UniProt O95551); experiment: (§1) Inhibition of recombinant human TDP2 using TY18 (alpha-[32P]-cordycepin-3'-labeled) as substrate after 15 mins by PAGE analysis
T2 sequence (whole entry): T1 sequence (O95551 whole entry)
Method in brief: (§2)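 32P-cordycepin-3'-labeled TY18 substrate at 1 nM with 25 pM recombinant human TDP2, 15 min at room temperature. Buffer: 50 mM Tris-HCl pH 7.5, 80 mM KCl, 5 mM MgCl2, 0.1 mM EDTA, 1 mM DTT, 40 μg/mL BSA, 0.01% Tween 20. Six or eight three-fold dilutions up to 111 μM. Gel densitometry; IC50 is mean ± SD of ≥3 independent experiments. Positive control: SV-163.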

[3] = target: T1, Tyrosyl-DNA phosphodiesterase 2; experiment: as §1; method in brief: as §2
[4] = target: T2, Tyrosyl-DNA phosphodiesterase 2 (Homo sapiens); experiment: Inhibition of recombinant human TDP2 at 111 uM using alpha-[32P]-cordycepin-3'-labeled TY18 as substrate after 15 mins by PAGE analysis; method in brief: as §2
[5] = target: T3, Tyrosyl-DNA phosphodiesterase 1 (Homo sapiens, UniProt Q9NUW8); experiment: Inhibition of recombinant TDP1 (unknown origin) at 111 uM using 5'-[32P]-labeled N14Y as substrate after 15 mins by PAGE analysis
Method in brief: (§3)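 5'-32P-labeled N14Y (3'-phosphotyrosyl single-stranded oligo) at 1 nM with 10 pM recombinant TDP1, 15 min at room temperature. Three-fold dilutions up to 111 μM. Gels scanned and quantified by densitometry. Positive control: AM-8-3.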

[6] = target: DNA topoisomerase 2-alpha (Homo sapiens) (UniProt P11388); experiment: Poisoning activity at Top2alpha in human CCRF-CEM cells assessed as TOP2-DNA covalent cleavage complex up to 50 uM after 2 hrs by Western blot analysis based ICE assay; assay type: cell-based
Method in brief: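 60×10^5 CCRF-CEM cells treated 2 h with compound at 10 or 50 μM, alone or combined with 10 μM etoposide, then lysed in 1% Sarkosyl. TOP2-DNA covalent complexes detected by ICE assay. Etoposide at 10 and 50 μM served as positive control.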

Homo sapiens = organism: Homo sapiens; experiment: Inhibition of Top2 (unknown origin) assessed as decrease in relaxation of supercoiled pBR322 DNA at 25 uM
Method in brief: (§4)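 Supercoiled pBR322 plasmid incubated with TOP1 or TOP2 enzyme, with or without test compound at 25 μM. Relaxed and supercoiled forms separated on agarose gel. Positive controls: camptothecin for TOP1, etoposide for TOP2.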

[7] = target: T4, DNA topoisomerase 1 (Homo sapiens) (UniProt P11387); experiment: Inhibition of Top1 (unknown origin) assessed as decrease in relaxation of supercoiled pBR322 DNA at 25 uM; method in brief: as §4
T4 sequence (whole entry): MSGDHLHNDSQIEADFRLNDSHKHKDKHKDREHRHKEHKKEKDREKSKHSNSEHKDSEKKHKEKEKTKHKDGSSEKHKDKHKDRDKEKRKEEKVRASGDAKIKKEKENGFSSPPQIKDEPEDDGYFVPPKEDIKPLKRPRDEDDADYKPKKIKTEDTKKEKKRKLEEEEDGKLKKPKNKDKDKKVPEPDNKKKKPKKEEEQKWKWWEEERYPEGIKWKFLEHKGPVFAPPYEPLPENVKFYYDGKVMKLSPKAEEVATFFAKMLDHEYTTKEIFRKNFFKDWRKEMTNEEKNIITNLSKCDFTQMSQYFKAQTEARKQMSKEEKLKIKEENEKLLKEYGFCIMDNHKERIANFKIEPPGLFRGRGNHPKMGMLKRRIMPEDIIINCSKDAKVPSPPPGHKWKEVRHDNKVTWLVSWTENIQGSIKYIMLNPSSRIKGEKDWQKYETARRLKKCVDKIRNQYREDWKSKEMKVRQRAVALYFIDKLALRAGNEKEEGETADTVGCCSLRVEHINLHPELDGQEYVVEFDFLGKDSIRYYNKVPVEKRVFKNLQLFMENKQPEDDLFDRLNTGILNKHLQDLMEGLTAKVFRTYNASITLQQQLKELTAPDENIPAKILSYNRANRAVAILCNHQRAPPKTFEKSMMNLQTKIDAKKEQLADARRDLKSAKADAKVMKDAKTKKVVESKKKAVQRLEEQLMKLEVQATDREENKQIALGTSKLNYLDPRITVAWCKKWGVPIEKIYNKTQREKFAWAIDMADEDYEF

[8] = target: T3, Tyrosyl-DNA phosphodiesterase 1; experiment: Inhibition of recombinant TDP1 (unknown origin) using 5'-[32P]-labeled N14Y as substrate after 15 mins by PAGE analysis; method in brief: as §3
[9] = target: DNA topoisomerase 2-alpha (Homo sapiens) (UniProt P11388); experiment: Poisoning activity at Top2alpha in human CCRF-CEM cells assessed as TOP2-DNA covalent cleavage complex up to 100 uM after 2 hrs by Western blot analysis based ICE assay; assay type: cell-based
Method in brief: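 ICE assay: 60×10^5 CCRF-CEM cells exposed to compound for 2 h, then lysed in 1% Sarkosyl to detect TOP2–DNA covalent cleavage complexes. Etoposide at 10 and 50 μM served as positive control, with one lane co-treated with 10 μM etoposide.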

T3 sequence (Q9NUW8 whole entry): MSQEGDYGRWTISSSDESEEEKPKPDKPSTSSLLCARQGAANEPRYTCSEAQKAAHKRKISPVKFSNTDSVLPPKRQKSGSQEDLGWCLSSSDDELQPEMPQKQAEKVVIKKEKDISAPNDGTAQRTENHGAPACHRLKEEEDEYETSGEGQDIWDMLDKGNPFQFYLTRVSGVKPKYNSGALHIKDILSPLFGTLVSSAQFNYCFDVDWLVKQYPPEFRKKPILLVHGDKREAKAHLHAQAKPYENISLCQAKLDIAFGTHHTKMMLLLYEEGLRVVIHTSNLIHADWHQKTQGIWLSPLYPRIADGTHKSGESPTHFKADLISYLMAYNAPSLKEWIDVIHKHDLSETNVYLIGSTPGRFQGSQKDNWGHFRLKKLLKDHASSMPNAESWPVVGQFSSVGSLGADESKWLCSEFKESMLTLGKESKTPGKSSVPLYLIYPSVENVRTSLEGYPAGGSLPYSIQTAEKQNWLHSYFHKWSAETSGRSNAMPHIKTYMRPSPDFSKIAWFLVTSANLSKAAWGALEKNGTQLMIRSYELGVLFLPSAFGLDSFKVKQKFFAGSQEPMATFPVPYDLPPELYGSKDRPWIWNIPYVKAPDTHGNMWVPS
Chain of DNA topoisomerase 2-alpha (Homo sapiens) (P11388 whole entry): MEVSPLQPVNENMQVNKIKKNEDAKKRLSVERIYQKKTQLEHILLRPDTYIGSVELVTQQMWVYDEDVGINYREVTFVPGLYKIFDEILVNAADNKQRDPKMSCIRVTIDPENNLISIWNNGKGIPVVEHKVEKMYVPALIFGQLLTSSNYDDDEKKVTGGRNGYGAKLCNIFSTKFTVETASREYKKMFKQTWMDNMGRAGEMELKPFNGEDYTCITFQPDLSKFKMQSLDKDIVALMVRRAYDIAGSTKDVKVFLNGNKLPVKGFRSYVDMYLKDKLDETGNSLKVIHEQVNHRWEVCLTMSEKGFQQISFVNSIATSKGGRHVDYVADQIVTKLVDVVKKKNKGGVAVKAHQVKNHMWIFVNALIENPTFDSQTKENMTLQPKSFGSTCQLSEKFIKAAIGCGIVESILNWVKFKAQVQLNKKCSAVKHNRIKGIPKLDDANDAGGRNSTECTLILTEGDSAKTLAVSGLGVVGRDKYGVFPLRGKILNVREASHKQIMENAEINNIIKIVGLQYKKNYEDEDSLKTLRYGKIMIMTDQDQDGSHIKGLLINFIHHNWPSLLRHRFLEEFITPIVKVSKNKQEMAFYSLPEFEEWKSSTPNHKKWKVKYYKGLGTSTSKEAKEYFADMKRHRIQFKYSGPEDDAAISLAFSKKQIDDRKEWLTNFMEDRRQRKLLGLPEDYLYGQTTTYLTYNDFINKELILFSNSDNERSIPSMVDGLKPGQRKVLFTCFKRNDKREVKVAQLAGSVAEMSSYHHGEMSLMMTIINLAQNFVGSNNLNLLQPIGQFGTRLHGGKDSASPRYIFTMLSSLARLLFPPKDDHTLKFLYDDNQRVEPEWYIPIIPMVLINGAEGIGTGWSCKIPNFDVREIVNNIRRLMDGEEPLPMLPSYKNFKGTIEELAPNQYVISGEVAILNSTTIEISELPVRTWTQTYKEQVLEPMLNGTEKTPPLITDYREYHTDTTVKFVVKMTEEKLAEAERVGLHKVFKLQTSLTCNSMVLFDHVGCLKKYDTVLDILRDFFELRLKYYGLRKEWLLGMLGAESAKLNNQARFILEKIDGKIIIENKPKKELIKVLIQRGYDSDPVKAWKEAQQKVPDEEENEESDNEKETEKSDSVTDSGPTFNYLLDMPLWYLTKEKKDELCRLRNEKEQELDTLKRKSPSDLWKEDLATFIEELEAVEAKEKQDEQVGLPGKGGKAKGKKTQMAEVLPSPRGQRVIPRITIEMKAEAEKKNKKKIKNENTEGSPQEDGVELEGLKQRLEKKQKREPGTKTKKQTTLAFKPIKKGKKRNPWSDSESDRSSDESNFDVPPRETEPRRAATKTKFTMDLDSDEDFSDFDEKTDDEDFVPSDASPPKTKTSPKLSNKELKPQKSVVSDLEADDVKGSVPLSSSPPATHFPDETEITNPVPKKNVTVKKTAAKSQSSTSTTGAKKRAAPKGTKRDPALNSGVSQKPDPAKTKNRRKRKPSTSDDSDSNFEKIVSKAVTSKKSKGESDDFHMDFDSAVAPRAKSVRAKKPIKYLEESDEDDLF

Row | SMILES | IC50 [1] | inhibition [2] | IC50 [3] | inhibition [4] | inhibition [5] | Activity [6] | inhibition (Homo sapiens) | inhibition [7] | IC50 [8] | Activity [9]
1 | Cc1oc2c(c1C(=O)Oc1ccccc1O)C(=O)c1ncccc1C2=O | 6.6 µM | Dose-dependent effect | 7.6 µM | 100% | inactive |  |  |  |  | 
2 | Cc1oc2c(c1C(=O)OCCO)C(=O)c1ncccc1C2=O | 9.8 µM | Dose-dependent effect | 20 µM | 100% | inactive |  |  |  |  | 
3 | CCOC(=O)c1noc2c1C(=O)c1cccnc1C2=O | 2.1 µM | Dose-dependent effect | 1.9 µM | 100% | inactive | inactive | inactive | inactive |  | 
4 | COC(=O)c1sccc1OC(=O)c1c(C)oc2c1C(=O)c1ncccc1C2=O | 24 µM |  | 22 µM |  |  |  |  |  | 38 µM | 
5 | Cc1oc2c(c1C(=O)Oc1cccc(O)c1)C(=O)c1ncccc1C2=O | 8.8 µM | Dose-dependent effect | 29 µM | 100% | inactive |  |  |  |  | 
6 | Cc1oc2c(c1C(=O)Oc1ccccc1)C(=O)c1ncccc1C2=O | 10 µM | Dose-dependent effect | 18 µM | 100% | inactive |  |  |  |  | 
7 | CC(=O)N1CCN(c2ccc(OC(=O)c3c(C)oc4c3C(=O)c3ncccc3C4=O)cc2)CC1 | 34 µM |  | 37 µM |  | inactive |  |  |  |  | 
8 | Cc1oc2c(c1C(=O)OCCC[n+]1ccc(N(C)C)cc1)C(=O)c1ncccc1C2=O | 38 µM |  | 43 µM |  | inactive |  |  |  |  | 
9 | Cc1oc2c(c1C(=O)Oc1ccc(C#N)cc1)C(=O)c1ncccc1C2=O | 13 µM |  | 15 µM |  | inactive |  |  |  |  | 
10 | Cc1oc2c(c1C(=O)Oc1ccc([N+](=O)[O-])cc1)C(=O)c1ncccc1C2=O |  |  | 28 µM |  |  |  |  |  | 48 µM | 
11 | Cc1oc2c(c1C(=O)Oc1ccc(Br)cc1)C(=O)c1ncccc1C2=O | 12 µM |  | 35 µM |  | inactive |  |  |  |  | 
12 | CC(=O)c1c(C)oc2c1C(=O)c1ncccc1C2=O | 36 µM |  | 35 µM |  | inactive |  |  |  |  | 
13 | CCOC(=O)c1noc2c1C(=O)c1ncccc1C2=O | 3.1 µM | Dose-dependent effect | 3.3 µM | 100% | inactive |  | inactive | inactive |  | 
14 | Cc1oc2c(c1C(=O)OCCc1cn(CCC(=O)O)nn1)C(=O)c1ncccc1C2=O | 16 µM |  | 20 µM |  | inactive |  |  |  |  | 
15 | COP(=O)(CCOC(=O)c1c(C)oc2c1C(=O)c1ncccc1C2=O)OC | 17 µM |  | 9 µM |  | inactive |  |  |  |  | 
16 | Cc1oc2c(c1C(=O)OCCCO)C(=O)c1ncccc1C2=O | 11 µM | Dose-dependent effect | 17 µM | 100% | inactive |  |  |  |  | 
17 | Cc1oc2c(c1C(=O)Oc1ccccc1C#N)C(=O)c1ncccc1C2=O | > 111 µM |  | > 111 µM |  | inactive |  |  |  |  | 
18 | Cc1oc2c(c1C(=O)OCC(F)(F)F)C(=O)c1ncccc1C2=O | 24 µM |  | 28 µM |  | inactive |  |  |  |  | 
19 | Cc1oc2c(c1C(=O)OC[C@@H](O)CO)C(=O)c1ncccc1C2=O | 14 µM | Dose-dependent effect | 12 µM | 100% | inactive |  |  |  |  | 
20 | CCOC(=O)c1c(C)oc2c1C(=O)c1ncccc1C2=O | 22 µM |  | 11 µM |  | inactive |  | inactive | inactive |  | inactive
21 | C#Cc1cccc(OC(=O)c2c(C)oc3c2C(=O)c2ncccc2C3=O)c1 | 13 µM |  | 43 µM |  | inactive |  |  |  |  | 
22 | N#Cc1ccc2cc3c(=O)[nH]c(=O)nc-3n(-c3cccc(-c4nnn[nH]4)c3)c2c1 |  | Dose-dependent effect |  | 100% |  |  |  |  |  | 
